According to ChEMBL document CHEMBL2346664, “Synthesis, characterization and in vitro anticancer evaluation of novel 1,2,4-triazolin-3-one derivatives” (2013):

Assays:
Assay type in all cases: functional
NCI-H226 = test: Growth inhibition of human NCI-H226 cells assessed as growth inhibition at 10 uM after 48 hrs by sulforhodamine B assay; settings: NCI-H226, 48 h, read-out: GI
HOP-62 = test: Growth inhibition of human HOP62 cells assessed as cell growth at 10 '-6 M after 48 hrs by sulforhodamine B assay; settings: HOP-62, 48 h, read-out: Activity
HCT-116 = test: Growth inhibition of human HCT116 cells after 48 hrs by sulforhodamine B assay; settings: HCT-116, 48 h
How it was run: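 NCI 60-cell-line five-dose screen. Cells were plated at 5,000–40,000/well by doubling time and grown 24 h at 37 °C, 5% CO2. Time-zero plates were TCA-fixed. Drug from DMSO stock was tested at 0.01, 0.1, 1, 10 and 100 µM final for 48 h continuous exposure. Read-out was SRB at 515 nm. GI50 is the concentration giving 50% reduction in net protein increase versus untreated control.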

BT-549 [1] = test: Growth inhibition of human BT549 cells assessed as growth inhibition at 10 uM after 48 hrs by sulforhodamine B assay; settings: BT-549, 48 h, read-out: GI
How it was run: (§1)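 Percent growth inhibition from the single 10^-5 M NCI-60 screen, reported as 100 minus growth percent. Growth percent was measured after 48 h drug exposure at 37 °C, 5% CO2, using TCA fixation, SRB staining and absorbance at 515 nm, against untreated controls and time-zero plates.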

SK-OV-3 = test: Growth inhibition of human SKOV3 cells assessed as cell growth at 10 '-4 M after 48 hrs by sulforhodamine B assay; settings: SK-OV-3, 48 h, read-out: Activity
BT-549 [2] = test: Growth inhibition of human BT549 cells assessed as cell growth at 10 '-5 M after 48 hrs by sulforhodamine B assay; settings: BT-549, 48 h, read-out: Activity
How it was run: (§2)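 Percent growth at each of the five concentrations of the 48 h continuous-exposure NCI SRB screen. Drug stocks were in DMSO at 400× the top final concentration and diluted in medium with gentamicin. Growth was calculated as [(Ti-Tz)/(C-Tz)]×100 when Ti ≥ Tz, or [(Ti-Tz)/Tz]×100 when Ti < Tz. Tz plates were fixed at drug addition; untreated wells served as control. Absorbance was read at 515 nm.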

UO-31 = test: Growth inhibition of human UO31 cells after 48 hrs by sulforhodamine B assay; settings: UO-31, 48 h
[3] = Growth inhibition of human […] cells assessed as growth inhibition at 10 uM after 48 hrs by sulforhodamine B assay; settings: read-out: GI; how it was run: as §1
ACHN = test: Growth inhibition of human ACHN cells assessed as cell growth at 10 '-4 M after 48 hrs by sulforhodamine B assay; settings: read-out: Activity; how it was run: as §2
HT-29 [4] = test: Growth inhibition of human HT-29 cells assessed as cell growth at 10 '-5 M after 48 hrs by sulforhodamine B assay; settings: HT-29, 48 h, read-out: Activity
SNB-19 = test: Growth inhibition of human SNB19 cells assessed as cell growth at 10 '-7 M after 48 hrs by sulforhodamine B assay; settings: SNB-19, 48 h, read-out: Activity
COLO 205 = test: Growth inhibition of human COLO205 cells assessed as cell growth at 10 '-4 M after 48 hrs by sulforhodamine B assay; settings: COLO 205, 48 h, read-out: Activity
How it was run: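 In the same five-dose SRB screen (48 h, 37 °C, 5% CO2), percentage growth was computed at each concentration from time-zero (Tz), control (C) and treated (Ti) absorbances. The formula was [(Ti−Tz)/(C−Tz)]×100 when Ti ≥ Tz, or [(Ti−Tz)/Tz]×100 when Ti < Tz.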

MDA-MB-468 = test: Growth inhibition of human MDA-MB-468 cells assessed as cell growth at 10 '-4 M after 48 hrs by sulforhodamine B assay; settings: MDA-MB-468, 48 h, read-out: Activity
LOX IMVI = test: Growth inhibition of human LOXIMVI cells assessed as cell growth at 10 '-4 M after 48 hrs by sulforhodamine B assay; settings: read-out: Activity
OVCAR-5 = test: Growth inhibition of human OVCAR5 cells assessed as cell growth at 10 '-5 M after 48 hrs by sulforhodamine B assay; settings: OVCAR-5, 48 h, read-out: Activity
HT-29 [5] = test: Growth inhibition of human HT-29 cells assessed as cell growth at 10 '-7 M after 48 hrs by sulforhodamine B assay; settings: HT-29, 48 h, read-out: Activity
OVCAR-8 = test: Growth inhibition of human OVCAR8 cells assessed as growth inhibition at 10 uM after 48 hrs by sulforhodamine B assay; settings: OVCAR-8, 48 h, read-out: GI
HCT-15 = test: Growth inhibition of human HCT15 cells assessed as growth inhibition at 10 uM after 48 hrs by sulforhodamine B assay; settings: HCT-15, 48 h, read-out: GI
DU-145 = test: Growth inhibition of human DU145 cells assessed as cell growth at 10 '-5 M after 48 hrs by sulforhodamine B assay; settings: DU-145, 48 h, read-out: Activity
SK-MEL-2 = test: Growth inhibition of human SK-MEL-2 cells assessed as cell growth at 10 '-6 M after 48 hrs by sulforhodamine B assay; settings: SK-MEL-2, 48 h, read-out: Activity
PC-3 = test: Growth inhibition of human PC3 cells assessed as cell growth at 10 '-6 M after 48 hrs by sulforhodamine B assay; settings: PC-3, 48 h, read-out: Activity
TK-10 = test: Growth inhibition of human TK10 cells after 48 hrs by sulforhodamine B assay; settings: TK-10, 48 h
[6] = Growth inhibition of human HCC2998 cells assessed as growth inhibition at 10 uM after 48 hrs by sulforhodamine B assay; settings: HCC 2998, 48 h, read-out: GI
A498 = test: Growth inhibition of human A498 cells after 48 hrs by sulforhodamine B assay; settings: A498, 48 h
How it was run: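 NCI 60-cell-line five-dose screen at 0.01, 0.1, 1, 10 and 100 µM final. Cells were plated at 5,000–40,000/well and grown 24 h at 37 °C, 5% CO2, then exposed to drug continuously for 48 h. Adherent cells were fixed with cold TCA (10% final) and stained with SRB; absorbance read at 515 nm. GI50 is the concentration where [(Ti-Tz)/(C-Tz)]×100 = 50, with Tz plates fixed at drug addition.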

SF-295 = test: Growth inhibition of human SF295 cells assessed as cell growth at 10 '-4 M after 48 hrs by sulforhodamine B assay; settings: SF-295, 48 h, read-out: Activity
K562 = test: Growth inhibition of human K562 cells assessed as cell growth at 10 '-8 M after 48 hrs by sulforhodamine B assay; settings: K562, 48 h, read-out: Activity
[7] = read-out: LD50 (the source's name)

Work on `Cc1cc(=O)oc2cc(OCCn3c(C)nn(-c4ccc(Cl)cc4)c3=O)ccc12` yielded an inhibition of growth at 10 µM (NCI-H226) of 49.9%, a growth at 1 µM (HOP-62) of 89% and a GI50 (HCT-116) of 3570 nM. The TGI (HCT-116) was greater than 1000 nM, the CC50 (HCT-116; [7]) was greater than 1000 nM and the inhibition of growth at 10 µM (BT-549 [1]) was 43.3%. For the same molecule, the growth at 100 µM (SK-OV-3) was -7%, the growth at 10 µM (BT-549 [2]) was 64% and the GI50 (UO-31) was 1270 nM. For the same molecule, the TGI (UO-31) was greater than 1000 nM, the CC50 (UO-31; [7]) was greater than 1000 nM and the inhibition of growth at 10 µM [3] was 67.1%. It also gave a growth at 100 µM (ACHN) of 25%, a growth at 10 µM (HT-29 [4]) of 14% and a growth at 0.1 µM (SNB-19) of 89%. For the same molecule, the growth at 100 µM (COLO 205) was -38%, the growth at 100 µM (MDA-MB-468) was -5% and the growth at 100 µM (LOX IMVI) was 30%. For the same molecule, the growth at 10 µM (OVCAR-5) was 53%, the growth at 0.1 µM (HT-29 [5]) was 106% and the inhibition of growth at 10 µM (OVCAR-8) was 82.3%. The inhibition of growth at 10 µM (HCT-15) was 82.3%, the growth at 10 µM (DU-145) was 18% and the growth at 1 µM (SK-MEL-2) was 112%. The growth at 1 µM (PC-3) was 74%, the GI50 (TK-10) was 1340 nM and the TGI (TK-10) was 8840 nM. It also gave a CC50 (TK-10; [7]) greater than 1000 nM, an inhibition of growth at 10 µM [6] of 53.3% and a GI50 (A498) of 1130 nM. It also gave a TGI (A498) of 3190 nM, a CC50 (A498; [7]) greater than 1000 nM and a growth at 100 µM (SF-295) of 16%. It also gave a growth at 0.01 µM (K562) of 107%.
